Article PMC6990463 (Cellular physiology and biochemistry : international …, 2019)
Peptide text beside a SMILES is read from it. * marks the point of attachment. Cbz = O=C(OCc1ccccc1)*; CH2F = FC*

How the values were obtained:
[1] = test system: cleaved lamin A/C; test: Western blotting for Lamin A/C in WM266–4 cells; type: cell-based, human; conditions: LY294002 10 μM, 2155–14 100 μM
Procedure, shortened: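 WM266–4 cells (1 × 10^6, E-MEM + 10% FBS, 6 cm plates) pre-treated after 24 h with caspase inhibitors for 3 h or autophagy inhibitors (LY294002 10 μM, hydroxychloroquine) for 1 h. Test compound given at various doses and times, with or without inhibitors; controls staurosporine 1 μM, rapamycin 10 μM + chloroquine 5 μM. Lysates blotted with polyclonal lamin A/C antibody (1:1000).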

[2] = test system: LC3-II; test: Western blotting for LC3 in WM266–4 cells; type: cell-based, human
Procedure, shortened: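 1 × 10^6 cells seeded (WM266–4 in E-MEM, M14 in RPMI-1640; + 10% FBS) in 6 cm plates. Test compound at various doses and times; controls rapamycin 10 μM + chloroquine 5 μM, staurosporine 1 μM. Lysates blotted with polyclonal LC3 A/B antibody (1:1000); bands normalised to β-actin, as fold of untreated; n=3.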

[3] = test system: WM266–4; test: Cell viability assay; type: cell-based, human; conditions: for WM266–4 viability, inhibitor alone: 50 μM inhibitor, 72 h
[4] = test system: sXBP1; test: ER stress assay; type: cell-based, human; conditions: 60 μM STF-83010 pre-treatment 3 h
Procedure, shortened: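 WM266–4 cells (0.2 × 10^6, E-MEM + 10% FBS, 24-well) pre-treated 24 h after seeding with 60 μM STF-83010 or vehicle for 3 h. RNA extracted with TRI reagent; amplified products run on 2% agarose with GelGreen and quantified. sXBP-1 expressed as % of total XBP-1 (sXBP-1 + XBP-1).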

[5] = test system: metastatic melanoma; conditions: BRAF-mutant metastatic melanoma; cited from earlier work
[6] = test system: PC-3 cells; conditions: read-out: IC50, apoptotic cell death of PC-3 cells; cited from earlier work
[7] = test system: WM266–4 cells; test: Annexin V flow cytometry assay; type: cell-based, human; conditions: 4 h, staurosporine 1 μM
Procedure, shortened: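 WM266–4 cells (1,000,000/flask, EMEM + 10% FBS + 1% pen/strep) adhered overnight. 24 h after plating, optional 2 h pre-treatment with Z-VAD-FMK 10 μM. Test compound 100 μM or staurosporine 1 μM (control) for 4, 24 and 48 h. Adherent plus floating cells pooled, Annexin V-FITC stained, and viable, necrotic, early and late apoptotic cells counted by flow cytometry.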

[8] = test system: SKMEL28; conditions: read-out: IC50, viability SKMEL28; V600E BRAF/R24C CDK4 primary; cited from earlier work
[9] = test system: M14; test: Cell viability assay; type: cell-based; conditions: Homo sapiens, M14, 72 h, read-out: IC50, viability M14 (M)
[10] = test system: SKMEL2; test: Cell viability assay; type: cell-based; conditions: Homo sapiens, SK-MEL-2, 72 h, read-out: IC50, viability SKMEL2 (M)
Procedure, shortened: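 Cells plated in 384-well format. Test compound as a 10-point 1:3 dilution series prepared from 300 μM; dabrafenib as assay control. Incubated 72 h at 37 °C, 5% CO2. CellTiter-Glo added for 15 min at room temperature; luminescence read. Viability normalised to media-only (0%) and DMSO-treated cells (100%). S/B, CV and Z′ computed per plate.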

[11] = test system: WM115; test: Cell viability assay; type: cell-based; conditions: Homo sapiens, WM-115, 72 h, read-out: IC50, viability WM115 (F)

Q: What does the source list for O=c1cc(N2CCOCC2)oc2c(-c3ccccc3)cccc12 [LY294002]?
A: effect of pre-treatment on cleaved lamin A/C levels in cells treated with 2155–14 [1]: no effect; LC3-II levels, fold of untreated control ([2]; LY294002 10 μM alone): 20 fold; LC3-II levels, fold of untreated control ([2]; combination of LY294002 10 μM and 2155–14 100 μM): ~ 40 fold

Q: For CC(C)[C@H](NC(=O)OCc1ccccc1)C(=O)N[C@H](C=O)Cc1ccccc1 [MDL-28170] (Cbz-Val-Phe-aldehyde), which “WM266–4 viability 24 h after addition of 2155–14, inhibitor pre-incubation” value ([3]; caspase inhibitors 10 μM, calpain inhibitors 25 μM, 2155–14 100 μM) is on record?
A: further decreased cell viability

Q: Which “effect on sXBP1 formation by 2155–14” value [4] does the source give for O=S(=O)(N=Cc1c(O)ccc2ccccc12)c1cccs1 [STF-83010] here?
A: inhibited

Q: Which “median progression-free survival (PFS)” value [5] does the source give for CC(C)(C)c1nc(-c2cccc(NS(=O)(=O)c3c(F)cccc3F)c2F)c(-c2ccnc(N)n2)s1 [dabrafenib] here?
A: 6.9 months

Q: With O=c1c(O)c(-c2ccc(O)c(O)c2)oc2cc(O)cc(O)c12 [quercetin] as the compound, how does the IC50 [6] read?
A: 100 µM

Q: Which apoptosis detection [7] does the source give for CN[C@@H]1C[C@H]2O[C@@](C)([C@@H]1OC)n1c3ccccc3c3c4c(c5c6ccccc6n2c5c31)C(=O)NC4 [staurosporine] here?
A: apoptosis was detected

Q: Which “median progression-free survival (PFS)” value [5] does the source give for CCCS(=O)(=O)Nc1ccc(F)c(C(=O)c2c[nH]c3ncc(-c4ccc(Cl)cc4)cc23)c1F [vemurafenib] here?
A: 6.9 months

Q: And the IC50 [8]?
A: 4.6 µM

Q: And the IC50 [9]?
A: 1e-06 ± 2e-07 M

Q: And the IC50 [10]?
A: 1.4e-06 ± 7e-07 M

Q: And the IC50 [11]?
A: 5 ± 0.9 µM

Q: What about the IC50 ([3]; Homo sapiens, WM 266-4, 72 h, read-out: IC50, viability WM266–4 (F)) of the same compound?
A: 3 ± 0.4 µM

Q: For Cbz-Val-Ala-Asp-CH2F, which “WM266–4 viability, inhibitor alone” value [3] is on record?
A: completely inhibited cell viability

Q: For “Z-IETD-FMK: selective caspase 8 inhibitor”, which “WM266–4 viability, inhibitor alone” value [3] is on record?
A: completely inhibited cell viability

Q: And the “WM266–4 cells viable, 2155–14 in combination with inhibitor” value ([3]; 48 h, 2155–14 100 μM, caspase inhibitors 10 μM, calpain inhibitor 25 μM)?
A: 25%
